Assay results published in PMC5889851 (ACS chemical biology, 2018).

Columns and labels:
[1] = system: HEK293 cells overexpressing SIRT2; experiment: Cellular NAD+ measurement; type: cell-based, human; settings: 40 nM, 6 h, vs control cells
Outline: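 SIRT2-overexpressing HEK293 cells got 0 or 40 nM NAMPT inhibitor for 6 h, then were harvested, rinsed and resuspended in fresh medium. Pellets were extracted with ice-cold 7% perchloric acid through three vortex (30 s) and ice sonication (5 min) cycles. Extracts were centrifuged 3 min at RT, and supernatant was neutralised to pH 7 with NaOH and phosphate buffer. NAD⁺ was quantified by cycling assay.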

[2] = system: HEK293 cells; experiment: Viability testing using trypan blue; type: cell-based, human; settings: 40 nM, 6 h
Outline: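 HEK293 cells received 0 or 40 nM NAMPT inhibitor for 6 h, then were harvested, rinsed and resuspended in fresh medium. An aliquot of the suspension was scored for viability by trypan blue exclusion.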

[3] = target: T1, SIRT2 in SIRT2 overexpressing HEK293 cells (Homo sapiens, UniProt Q8IXJ6); experiment: In situ labeling of SIRT2 with activity-based probe; type: cell-based; settings: cells treated with FK866 6 h, then 10 μM probe 1; compared to control cells
T1 sequence (Q8IXJ6 1-389): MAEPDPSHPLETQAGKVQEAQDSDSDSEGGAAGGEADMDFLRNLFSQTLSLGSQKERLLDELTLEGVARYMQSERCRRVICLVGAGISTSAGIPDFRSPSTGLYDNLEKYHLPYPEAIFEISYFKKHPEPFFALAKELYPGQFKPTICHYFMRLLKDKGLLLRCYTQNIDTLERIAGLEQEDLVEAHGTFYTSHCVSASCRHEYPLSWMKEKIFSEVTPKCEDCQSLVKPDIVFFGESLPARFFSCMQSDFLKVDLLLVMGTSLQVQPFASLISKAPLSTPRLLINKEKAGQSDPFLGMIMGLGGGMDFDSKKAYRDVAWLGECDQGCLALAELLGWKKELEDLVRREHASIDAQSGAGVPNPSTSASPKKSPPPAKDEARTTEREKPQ
Outline: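 SIRT2-overexpressing HEK293 cells were treated with or without NAMPT inhibitor for 6 h, rinsed three times, and given fresh medium with 10 μM probe. Live cells were irradiated at 365 nm on ice for 1 h, then harvested and lysed. Lysate was click-conjugated to azide-fluor 545, resolved by SDS-PAGE and scanned for fluorescence. SIRT2 protein level was checked by Western blot.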

in situ labeling intensity of SIRT2 by probe 1 [3]: decreased labeling intensity
SMILES: O=C(/C=C/c1cccnc1)NCCCCC1CCN(C(=O)c2ccccc2)CC1 [FK866]
NAD+ depletion [1]: 60%
loss of viability [2]: negligible loss of viability
